Structures are written as SMILES. Out of some 360,000 compounds screened, about 890 (0.25%) were called active. Many of the other results were omitted from the sample, so actives are more common in it than they were. A number with no mark means an inactive call.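 Rule for the calls: active = inhibition at 20 µM, scaled per plate between control wells, above about 37% (limit read from the data); inactive = the rest.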

Tyrosine-protein phosphatase non-receptor type 5 (Homo sapiens), sequence (P54829 whole entry, looked up): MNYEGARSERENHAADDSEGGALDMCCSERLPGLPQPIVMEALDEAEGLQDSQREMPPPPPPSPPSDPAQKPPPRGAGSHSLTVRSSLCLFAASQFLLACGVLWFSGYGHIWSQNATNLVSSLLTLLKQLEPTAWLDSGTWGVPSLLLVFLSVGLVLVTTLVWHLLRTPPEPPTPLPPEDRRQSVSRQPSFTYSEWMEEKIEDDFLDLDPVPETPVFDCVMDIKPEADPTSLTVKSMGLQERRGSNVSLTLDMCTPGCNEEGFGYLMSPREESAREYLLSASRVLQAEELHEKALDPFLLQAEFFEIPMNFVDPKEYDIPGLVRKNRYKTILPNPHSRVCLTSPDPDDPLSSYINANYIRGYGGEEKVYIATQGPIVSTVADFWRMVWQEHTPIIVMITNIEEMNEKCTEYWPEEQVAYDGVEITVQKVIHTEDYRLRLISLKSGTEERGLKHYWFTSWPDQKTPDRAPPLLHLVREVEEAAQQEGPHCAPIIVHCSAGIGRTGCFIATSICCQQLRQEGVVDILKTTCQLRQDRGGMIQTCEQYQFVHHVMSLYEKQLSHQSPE

The assay has as its target Tyrosine-protein phosphatase non-receptor type 5 (Homo sapiens) (UniProt P54829). The assay is described as follows: inhibition of human PTPN5 enzyme activity – biochemical, fluorescence intensity, uHTS, primary screen (AID 588621).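 Note: 0% = DMSO with enzyme and substrate and 100% = substrate only without enzyme.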 The note with it: recombinant STEP, OMFP fluorogenic substrate, at 20 µM, active compounds read high. An outline of the steps:
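material = STEP tyrosine phosphatase | reagent = fluorogenic phosphatase substrate OMFP at 25 µM final | doses = single compound dose of 20 µM, 1% DMSO final | schedule = 20 min reaction, room temperature, in the dark | measured by = fluorescence, 480/540 nm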
Regarding `COc1ccc(-c2c(-c3cc(OC)cc(OC)c3)n(C)c3ccc(-c4ccn[nH]4)cc23)cc1`, the inhibition (usually the change of the read-out against control, counted positive when it falls) is -1.9%.

Consider `O=C(OCC(=O)N1CCCC1)c1ccc(Cl)nc1`, for which the inhibition is -2.6%.

Turning to `Cc1cccc(OCC(=O)NCCNC(=O)c2cccnc2)c1`, the inhibition was 0.6%.

For `CCOC(=O)c1c(-n2cnnn2)sc(C)c1C`, the inhibition was 0.1%.

As for `COc1cccc(NC(=O)CN(C)C(=O)CSC(=S)N2CCCC2)c1`, the inhibition was -1.5%.

With `O=C(OCC(=O)N1CCN(C(=O)c2ccco2)CC1)c1ccccc1Cc1ccccc1`, the inhibition is -3.5%.

Regarding `CC1CCN(C(=O)CN(c2ccc(Oc3ccccc3)cc2)S(C)(=O)=O)CC1`, the inhibition was 2.5%.

For `COc1ccc(NS(=O)(=O)c2cccc3nsnc23)cc1Cl`, the inhibition is -1.2%.

For `COc1ccc(C2COC(=O)C2=N)c(NC(=O)c2ccccc2)c1` (configuration not stated), the inhibition is 1.3%.

Regarding `C/C(=N\OC(=O)c1ccccc1)c1c(C)nc2cc(C)ccn12`, the inhibition was -1.4%.

Take `O=C(Nc1cccnc1)c1ccc(Cl)cc1[N+](=O)[O-]`: the inhibition is 0.9%.

Regarding `O=C(N/N=C/c1ccccc1O)/C(=C/c1ccccc1)CCO`, the inhibition is 0.4%.

Consider `Nc1c(Cl)cc(-c2csc(N3CCCC3c3nc4cc(Cl)c(Cl)cc4n3CCOCCO)n2)cc1Cl` (configuration not stated), for which the inhibition is 36.9% (active).

On to `CC1C(=O)NC(=O)C1c1ccccc1` (configuration not stated), for which the inhibition was -2%.

Regarding `CCc1c(Nc2ccccc2Cl)nc(N)[nH]c1=O`, the inhibition was -2.5%.

Regarding `CCC1(C)N(O)C(C)(C)C(c2ccc(OC)cc2)=[N+]1[O-]` (configuration not stated), the inhibition is -1.7%.

As to `O=C(NCc1ccc(F)cc1)c1cc(C2CCCCN2C(=O)c2ccccn2)on1` (configuration not stated), the inhibition was -0.8%.

As for `Cc1cc(C(=O)N2CCN(c3ccccn3)CC2)c(C)o1`, the inhibition is 39.4% (active).

In the case of `C=CC1=C(C(=O)O)N2C(=O)[C@@H](NC(=O)/C(=N/OCC(=O)O)c3csc(N)n3)[C@H]2SC1`, the inhibition is 97.4% (active).

In the case of `CSCCC(NC(=O)COc1ccccc1)C(=O)N(C)CC(=O)Nc1ccc(C)cc1` (configuration not stated), the inhibition was -3.9%.

Regarding `CCc1c(C)sc(NC(=O)OC)c1C(=O)N1CCOCC1`, the inhibition is 10.1%.

Consider `Cc1ccc(C(=O)N(CC(=O)NC2CCCC2)c2ccc(F)cc2)s1`, for which the inhibition was -0.9%.

For the compound `Cc1c(C#N)c2ncn(CC#N)c(=O)c2n1-c1ccccc1`, the inhibition is -3.8%.

Consider `Cc1cc(Cl)ccc1NC(=S)N1CCC(C(N)=O)(N2CCCCC2)CC1`, for which the inhibition was -1.3%.

`CCOCCCNc1c(CC)c(C)c(C#N)c2nc3ccccc3n12`: the inhibition was -1%.

Regarding `Oc1ccccc1C=NC1CCCCC1N=Cc1ccccc1O` (configuration not stated), the inhibition is 2.7%.

As for `O=C(CCSCCc1ccccn1)Nc1nccs1`, the inhibition is -2.2%.

In the case of `CCc1nc2c(OCCC3CCCCC3)cccn2c1N(C)C(=O)c1ccco1`, the inhibition is 4.5%.

For `Cc1ccc(C(C)(C)C)c(OCCCCN2CCCC2)c1`, the inhibition is -0.8%.

For the compound `Cc1csc2nc(COC(=O)c3cccc(N(C)C)c3)cc(=O)n12`, the inhibition is -2.7%.

With `COc1cccc(/C=N/NC(=O)c2[nH]nc3c2CCc2ccccc2-3)c1O`, the inhibition was 80% (active).

`CC(=O)c1ccc(NC(=O)CSC(=S)N2CCCC2)cc1`: the inhibition is 0.8%.

Turning to `Nc1cc(=O)c2[nH]cnc2[nH]1`, the inhibition is -4.7%.

Regarding `O=C(CCN1C(=O)c2ccncc2C1=O)Nc1cc(F)ccc1F`, the inhibition is -2.7%.

Take `Cc1ccccc1CC1(CO)CCCN(C(=O)c2cc(-c3ccccc3)no2)C1` (configuration not stated): the inhibition is 120% (active).

For `C=CC1=C(C(=O)O)N2C(=O)[C@@H](NC(=O)/C(=N\OCC(=O)O)c3csc(N)n3)[C@H]2SC1`, the inhibition was 85.4% (active).

Regarding `CCc1ccc(NC(=O)CS(=O)CC(=O)N2CCN(c3ccccc3F)CC2)cc1` (configuration not stated), the inhibition is 2.2%.

For the compound `COc1ccc2oc(=N)c(C(=O)Nc3ccc(Br)cc3)cc2c1`, the inhibition was -1.8%.

For the compound `C[C@H]1CN([C@@H](C)CO)C(=O)Cc2cc(NS(C)(=O)=O)ccc2O[C@@H]1CN(C)CC1CC1`, the inhibition was 1.2%.

For `Cc1ccc(NC(=O)COc2ccc(/C=N\NC(=O)c3cccnc3)cc2)cc1C`, the inhibition is 93% (active).

`CNc1cncc(-c2ccc(NS(C)(=O)=O)cc2)n1`: the inhibition was 4.2%.

Take `CCNC(=S)N1CCN(c2ncccn2)CC1`: the inhibition was -5.9%.

Turning to `CNC(=O)NC(=O)C(OC(=O)c1cccc(S(=O)(=O)N2CCCCC2)c1)c1ccccc1` (configuration not stated), the inhibition was -0.2%.

As to `COc1ccc(CCNC(=O)Nc2ccc3c(c2)c(=O)n(C)n3C)cc1OC`, the inhibition was 1.1%.

For `CCc1ccc(NC(=O)CS(=O)CC(=O)NCCCc2ccccc2)cc1` (configuration not stated), the inhibition was 41.6% (active).

Consider `O=C(Nc1cccnc1)c1cc2cc(Br)ccc2oc1=O`, for which the inhibition was 86.4% (active).

As to `CCc1ccccc1NC(=O)CN1CCN(C(=O)c2cc(C3CC3)nn2-c2ccccc2)CC1`, the inhibition was -3.2%.

With `CCCC(=O)N1CCC1(C)C(=O)NCc1ccc(C(C)C)cc1` (configuration not stated), the inhibition is 1.5%.

For the compound `Cc1c(/C=N\NC(=O)c2cc3ccccc3o2)c2ccccc2n1C`, the inhibition is -0.5%.

Regarding `N#Cc1ccc(C(=O)Nc2cccc3cccnc23)c(F)c1`, the inhibition was 97.4% (active).

For the compound `Cc1ccccc1NC(=O)C(C)OC(=O)CCC(=O)N(CC(C)C)c1c(N)n(CC(C)C)c(=O)[nH]c1=O` (configuration not stated), the inhibition was -1.1%.

As to `CC(C)(C)c1ccc(SCCc2ccncc2)cc1`, the inhibition is 0%.

Regarding `Cc1cc(C)cc(C(=O)OCC(=O)NCCNC(=O)COC(=O)c2cc(C)cc(C)c2)c1`, the inhibition was 1%.

For the compound `N#Cc1ccccc1-n1c(N)c(C(=O)N2CCCC2)sc1=S`, the inhibition is 7.5%.

As to `CCc1nc2oc3ccccc3c(=O)c2c(=O)n1Cc1ccc(OC)cc1`, the inhibition was 0.4%.

Regarding `O=C(O)c1ccc(NS(=O)(=O)c2cccc3nsnc23)cc1`, the inhibition is 1.7%.

`Cc1ccc(F)cc1NC(=O)N1CCCN(c2ccc(C(F)(F)F)cn2)CC1`: the inhibition was -0.3%.

As for `Cc1ccccc1CC1(CO)CCCN(Cc2ccc3c(c2)OCCO3)C1` (configuration not stated), the inhibition was -4%.

Consider `Cc1c(NC(=O)C(=O)N/N=C/c2cccs2)c(=O)n(-c2ccccc2)n1C`, for which the inhibition is 3.9%.

With `O=S(=O)(Nc1ccccc1Cl)c1cccc2nsnc12`, the inhibition is 52.9% (active).

Take `COc1ccc2c(c1)CCc1c(C(=O)N3CCc4ccccc4C3)noc1-2`: the inhibition was -1%.

`Cc1ccc(NC2=C(Cl)C(=O)OC2OC(=O)c2ccccc2C)cc1` (configuration not stated): the inhibition was -1.2%.

Take `CN(C)Cc1c(O)ccc2c(=O)c(-c3ccccc3Cl)coc12`: the inhibition is 0.4%.

As for `Cn1ncc(Br)c1C(=O)NC1CCCC1`, the inhibition is -1.6%.

For the compound `CSc1ccc(C#N)cc1NC(=O)c1ccc(Cl)cc1`, the inhibition was -9.6%.

On to `O=C(COC(=O)/C=C/c1ccc(Br)o1)Nc1cccc(S(=O)(=O)N2CCOCC2)c1`, for which the inhibition was 2.1%.

As to `O=c1nc(N2CCOCC2)nc2n1CCO2`, the inhibition was 4.3%.

Regarding `CSc1nnc(C2CCCN(CC(=O)Nc3ccccc3N3CCOCC3)C2)n1C(C)C` (configuration not stated), the inhibition was 7.7%.

`O=S(=O)(NCC1CN(S(=O)(=O)c2ccc3c(c2)OCCO3)C1)c1c(F)cccc1F`: the inhibition is -0.5%.

On to `CCn1c(/C=N/NC(=O)c2ccc(OC)cc2)nc2ccccc21`, for which the inhibition was 2.2%.

Take `Cc1ccc(-n2c(C)cc(/C=C(\C#N)C(=O)NCC3CCCO3)c2C)cc1` (configuration not stated): the inhibition is 0.4%.

Turning to `CN1CCN(C(=O)c2ccccc2NC(=O)COc2ccccc2Cl)CC1`, the inhibition is -2.4%.

Regarding `CC1CN(C(=O)COC(=O)c2cccc(NS(=O)(=O)c3ccccc3)c2)CC(C)O1` (configuration not stated), the inhibition was 0.4%.

`OCCN1CCN(C(=S)c2ccc(-c3ccccc3)cc2)CC1`: the inhibition was 92.5% (active).

In the case of `Cc1ccc(S(=O)(=O)c2c[nH]c3ccc(Cl)cc3c2=O)cc1`, the inhibition was 37.4% (active).

In the case of `O=C(CSC(=S)N1CCCCC1)c1c(F)cccc1F`, the inhibition was 87.8% (active).

With `Cn1c(Cc2csc(N)n2)nnc1SC/C=C/c1ccccc1`, the inhibition is -1.7%.

Consider `COc1ccc(CCN2CC(C(=O)NCCN3CCNC3=O)CCC2=O)cc1` (configuration not stated), for which the inhibition was -4.2%.

For `O=C(N/N=C\c1cccc(Br)c1)c1ccccc1-n1cccc1`, the inhibition was -2.3%.

Take `Cc1noc(C)c1CCC(=O)N1CCCC(CO)(Cc2ccccc2)C1` (configuration not stated): the inhibition was -1.7%.

Take `COc1ccc(CCNc2cc(C)nc3c(-c4ccc(Cl)cc4)c(C)nn23)cc1OC`: the inhibition was -0.7%.

As for `Cc1ccc(-n2c(N)c(C(=O)N3CCOCC3)sc2=S)c(C)c1`, the inhibition is 5.2%.

Regarding `S=C(c1ccc(-c2ccccc2)o1)N1CCCCC1`, the inhibition was 10%.

In the case of `COc1cc(/C=N/NC(=O)c2cccnc2)ccc1OC(=O)c1cccc(Br)c1`, the inhibition is 1.7%.

With `O=C(COC(=O)c1cc([N+](=O)[O-])ccc1NCc1ccccc1)NC1CCCCC1`, the inhibition is 0.9%.

For `CCCC1C(=O)N2C(N(C)C)=Nc3ccc(C)cc3N2C1=O` (configuration not stated), the inhibition is -0.2%.

`Cc1nnsc1C(=O)NCc1c(F)cccc1Cl`: the inhibition was -0.5%.

For `COCCCNC(=O)[C@H]1N2C(=O)c3ccccc3C2SC1(C)C` (some centres not stated), the inhibition is 0.9%.

For `CCc1cccc(NC(=S)N(CCN(C)C)C2CCN(C(C)C)CC2)c1`, the inhibition is 4.4%.

As to `O=C(CCc1ccccc1)Nc1ccc(NC(=O)C2CC2)nc1`, the inhibition is -2.6%.

For `CCOC(=O)C1CCN(c2c(Nc3cc(C)cc(C)c3)c(=O)c2=O)CC1`, the inhibition is -2.8%.

As to `COc1ccc(S(=O)(=O)NC(C)C(=O)NCc2ccncc2)cc1Cl` (configuration not stated), the inhibition was -1.3%.

Regarding `Cc1ccc(-c2nnc(-c3ccc(NC(=O)c4cccs4)cc3)o2)cc1`, the inhibition is 54.4% (active).

With `COc1cc(/C=C/C(=O)OCC(=O)N2CCOCC2)ccc1OCC#N`, the inhibition was 1.1%.

For `CNc1[nH]ncc1[N+](=O)[O-]`, the inhibition is -1.1%.

Turning to `C=CCc1ccccc1OCC(O)CN1CCN(CCO)CC1` (configuration not stated), the inhibition is -0.9%.

With `Cc1ccc(OCC(=O)NCCCNC(=O)c2cccnc2)cc1C`, the inhibition was 2.8%.

Source of the values: PubChem BioAssay AID588621 (Sanford-Burnham Center for Chemical Genomics, 2011).
